# Most compounds without a hit are left out; they make up all but 4.3% or so of the library.
# WT yeast gro inh: growth inhibition of WT yeast, mitochondrial fusion screen; mitochondrial fusion phenotypic screen, WT strain; inhibition, % at 10 µM; hit rate 2.1% among 190,000; in the data active = inhibition above about 58%; tested in S. cerevisiae
# Yeast lifespan up: extends the lifespan of yeast | S. cerevisiae growth with nicotinamide, OD615; deaD strain in restrictive glucose medium | inhibition of the nicotinamide effect, % at 10 µM | hit rate 0.68% among 130,000;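 active = inhibition above a set limit, placed 3 SD over the median of all compounds, cut at about 26% in these data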;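 note: 0% = nicotinamide-treated wells and 100% = cells grown without nicotinamide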
#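 Test system – modified budding yeast, DeaD strain · Compound – single dose 10 µM compound, 0.25% DMSO · Times – culture preincubation 4 h, compound exposure 48 h, both 30 °C · Detection – optical density (absorbance) at 615 nm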
# Yeast growth inh: reduces growth of yeast BB579 in restrictive medium. S. cerevisiae BB579 growth, OD615, 48 h. inhibition, % at 10 µM. hit rate 0.51% among 140,000. AID 804;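 active = inhibition above a set limit, 3 SD over the mean compound inhibition, cut at about 44% in these data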
#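 System: DeaD yeast strain BB579; buffer or medium: CSMM-D dextrose restrictive medium; technique: OD at 615 nm; schedule: 4 h cell preincubation, 48 h compound exposure, 30 °C humidified; doses: single 10 µM dose; controls: amphotericin B 10 µg/mL, positive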
# RAM inhibit: blocks the yeast RAM network | S. cerevisiae dse1pr::URA3 reporter, 5-FOA growth OD615, 2 d; analog-sensitive cbk1-as2 kinase mutant strain | inhibition, % at 50 µM | hit rate 1.8% among 190,000 | AID 868;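 active = inhibition above a set limit, 3 SD over mean compound inhibition, cut at about 8.4% in these data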;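 note: 0% = DMSO-only wells with no growth and 100% = 10 µM 1-NA-PP1 full growth; inhibition rescues growth on 5-FOA so higher OD means more RAM inhibition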
# Starred values were filed as active, the others as inactive; . = no result given.
SMILES,WT yeast gro inh,Yeast lifespan up,Yeast growth inh,RAM inhibit
COc1ccc(/C=C\C(=O)NCc2ccc3[nH]c(C)cc3c2)cc1OC,-1.9,-1.4,-37.5,10.5*
CCOc1ccc(NC(=O)Nc2ccc3c(c2)N(C)C(=O)CS3)cc1,12.2,-4.8,-39.6,11.1*
C=CCn1c(=O)[nH]c2cc(C(=O)N3CCN(c4ccc(C(C)=O)cc4)CC3)ccc2c1=O,21.6,55.3*,-45.8,2.8
CCOC(=O)c1nnc(-c2ccccc2)nc1Sc1ccccc1Cl,8.4,-2.7,-61.8,10.6*
CCOC(=O)c1cc(-c2ccccc2)sc1NC(=O)C(C)OC(=O)c1cccc(S(=O)(=O)N(C)C)c1 (centres undefined),-9.3,6.6,-14.6,4.1
Clc1cc(Cl)c(OCc2nc(-c3ccccn3)no2)cc1Cl,10.4,-0.6,-68.1,10.8*
O=C(c1cccc(N2C(=O)C3CC=CCC3C2=O)c1)N1CCCc2ccccc21 (centres undefined),-0.9,.,.,0.7
Cc1ccccc1OCC(=O)OC(C(=O)c1ccccc1)c1ccccc1 (centres undefined),8.3,-2.1,-34.8,10.2*
O=C(NC(NNc1ccc([N+](=O)[O-])cc1)(C(F)(F)F)C(F)(F)F)c1ccc(Cl)cc1,78.4*,-3.0,-18.8,0.8
COc1ccc(-c2csc(-c3ccccc3)n2)c(OC)c1,72.7*,.,.,2.6
CCC(C)(C)c1ccc(OCCCC[n+]2cccc(C)c2)c(C(C)(C)CC)c1,98.3*,.,.,-2.4
N#Cc1ccccc1Sc1ccccc1C(=O)Nc1ccc2ccccc2c1,10.4,-1.9,-13.7,4.5
Cc1cccc(C(=O)n2cnnc2N)c1,4.3,.,.,0.2
CCc1ccc2c(c1)/C(=N/OC)C(=O)N2,-1.3,-7.6,-21.1,0.3
O=C(COC(=O)CNS(=O)(=O)c1c(Cl)cccc1Cl)Nc1ccccc1Sc1ccccc1,9.2,7.0,-40.7,7.9
COc1ccccc1OCCn1cc(/C=C(\C#N)C(=O)NCc2cccs2)c2ccccc21,-9.0,-5.1,-26.8,2.7
COc1ccc(C(=O)O/N=C(\N)Cc2ccc(Cl)cc2)cc1OC,6.7,-8.0,-30.1,-0.7
O=C(CN1CCN(c2ccccc2F)CC1)NC(=O)NCc1ccccc1,-2.4,.,.,-0.4
Cc1cccc(NC(=S)NC2CCCC2)n1,71.7*,.,.,0.8
O=C1C(Cl)=C(NC2CCCCC2)C(=O)N1Cc1ccccc1,69.8*,.,.,5.6
CSCCC(NS(=O)(=O)c1ccc(Cl)cc1)C(=O)OCC(=O)c1c(C)[nH]c2ccccc12 (centres undefined),10.8,1.2,-22.6,10.0*
Cc1ccc(S(=O)(=O)C2C(=O)N(C)C3(C)CC2c2ccccc2O3)cc1 (centres undefined),-3.9,0.1,-5.4,6.6
O=C(/C=C/c1cccc(Cl)c1)N1CCC(Cc2ccccc2)CC1,65.3*,-2.6,-42.7,7.7
O=C(NCCc1ccccc1)c1ccc(-c2ccccc2Cl)o1,38.9,-3.3,-41.4,8.6*
O=C(O)c1c[nH]c(=S)n1-c1ccc(F)cc1,-7.1,102.9*,-33.1,0.8
SMILES,WT yeast gro inh,Yeast lifespan up,Yeast growth inh,RAM inhibit
Cc1[nH]c2ccccc2c1/C=C(\C#N)C(=O)NC(C)c1ccccc1 (centres undefined),84.5*,-33.4,3.5,2.2
COc1ccc(-n2ncc3c(SCC(=O)N4CCN(c5ccccc5OC)CC4)ncnc32)cc1,3.9,.,-12.1,1.4
CCCOC(=O)c1c(NC(=O)CSc2nc(-c3ccco3)cc(C(F)(F)F)n2)sc(C(=O)OC)c1C,4.5,5.6,-69.7,8.8*
Cc1ccc2cccc(Oc3ccc([N+](=O)[O-])cc3[N+](=O)[O-])c2n1,-7.5,10.3,-15.8,2.7
O=C(OCC(=O)N1CCc2ccccc21)c1ccccn1,-6.6,.,.,0.7
O=C1C2C3C=CC(CO)(O3)C2C(=O)N1c1ccccc1-c1ccccc1 (centres undefined),69.4*,-2.4,-9.9,0.0
COc1ccc(-c2nc(CCl)cs2)cc1OC,3.3,.,.,-0.2
Cc1ccccc1-c1cc(C(=O)Nc2sc(C(=O)OC(C)C)c(C)c2C#N)c2ccccc2n1,27.8,0.9,-37.7,3.1
N#C/C(=C\c1ccco1)C(=O)Nc1cccc2ncccc12,-5.5,-4.5,-13.0,1.3
CC(C)Cn1cnc2c(c1=O)c1nc3ccccc3nc1n2Cc1ccc2c(c1)OCO2,2.0,-14.6,-11.9,2.9
O=C(c1ccco1)N1CCN(C(=O)c2cc3sccc3n2Cc2ccccc2)CC1,-1.9,16.6,-59.6,3.1
COc1ccc(NC(=S)NCc2ccco2)cc1,-4.8,-0.8,-48.1,0.5
COCCNc1ccc(S(=O)(=O)N2CCCC2)cn1,-15.8,.,.,0.0
Cc1nc2cc(NC(=O)Nc3cccc4ccccc34)ccc2n1C,-7.7,.,.,1.1
O=C(COC(=O)c1ccc2c(c1)C(=O)N(Cc1ccncc1)C2=O)Nc1cccc2ccccc12,3.2,.,.,2.4
COc1cccc(Cn2cc(N)cn2)c1,-3.6,.,.,0.7
O=C(Nc1nnc(-c2ccc(F)cc2)o1)c1cccc([N+](=O)[O-])c1,75.8*,.,.,1.3
CN=C1S/C(=C\c2ccc(N3CCOCC3)cc2C)C(=O)N1C,-18.3,-2.6,-30.4,2.8
CC1=NN(c2ccc([N+](=O)[O-])cc2)C(=O)/C1=C\N(C)C,65.4*,-3.7,-31.9,4.5
Cc1cc(/C=C2\NC(=O)N(Cc3ccc(Cl)cc3)C2=O)c(C)n1C,2.0,2.5,1.7,2.4
Cc1cc(C)cc(NS(=O)(=O)c2ccc(NC(=O)C3CCCCC3C(=O)O)cc2)c1 (centres undefined),2.3,2.3,-28.3,0.6
CC(C)Sc1nc2sc3c(c2c2nnc(SCC(=O)NCc4ccco4)n12)CCCC3,14.3,-12.6,-46.3,5.6
CCCc1nn(C)c(C(=O)Nc2ccc3ccccc3c2)c1Cl,9.2,-0.3,-28.1,10.9*
Cc1ccnc2ccc(SC(F)(F)F)cc12,-1.2,.,.,0.9
NC(=O)[C@@H]1CCCNc2c(I)cc([N+](=O)[O-])cc2C(=O)N[C@@H](CO)C(=O)NCC(=O)N1,2.9,1.7,-26.2,0.4
SMILES,WT yeast gro inh,Yeast lifespan up,Yeast growth inh,RAM inhibit
O=C(COC(=O)c1cccc2ccccc12)NCCCc1ccccc1,-2.6,0.6,-23.4,10.7*
OC(CNCCc1ccc(C(F)(F)F)cc1)COc1ccc2ccccc2c1 (centres undefined),96.5,-10.0,62.6*,-0.4
O=C(CSC1=NCCS1)N1CCN(c2ccc(Cl)cc2)CC1,10.8,-24.0,50.9*,-1.2
O=C(COC(=O)c1ccc(F)c(S(=O)(=O)N2CCCCC2)c1)NCc1ccc(F)cc1,9.8,.,.,1.6
Cc1ccsc1/C=C1\SC(N2CC(C)OC(C)C2)=NC1=O (centres undefined),-4.7,-4.7,-34.3,0.7
Cc1cc(Cl)n2c(nc3cc(F)c(F)cc32)c1C#N,80.7*,.,.,-0.5
Cc1cc(C(=O)OC(C(=O)Nc2ccc(C)c(Cl)c2)c2ccccc2)c(C)o1 (centres undefined),29.3,1.1,2.4,4.9
O=C(Nc1ncc2c(n1)-c1ccccc1OC2)c1cccc([N+](=O)[O-])c1,16.8,.,.,8.6*
COc1cccc(CC(NC(C)=O)C(=O)NC2CCN(c3nnnn3-c3ccccc3)CC2)c1OC (centres undefined),-9.4,.,.,1.0
N#Cc1nc(COc2ccc(-c3ccccc3)cc2)oc1NCCCN1CCOCC1,76.8*,-26.6,28.4,-0.1
COc1ccc(C(=O)C(OC(=O)c2ccccc2)c2ccccc2)cc1 (centres undefined),20.8,-3.2,-4.5,10.4*
Cc1cccn2cc(COc3ccc(-c4ccccc4)cc3)nc12,80.1*,.,.,-0.4
CN1/C(=C\C(=O)COC(=O)c2ccc([N+](=O)[O-])o2)C(C)(C)c2ccccc21,94.4*,.,.,4.9
